Experimental data from ChEMBL document CHEMBL1145479, “Tigecycline Efflux as a Mechanism for Nonsusceptibility in Acinetobacter baumannii” (2007).
≈ marks a conversion by molar mass, not a printed value.

Tests used:
Acinetobacter baumannii [1] = test: Antimicrobial activity against Acinetobacter baumannii A24D after 4 days in presence of efflux pump inhibitor phenyl-arginine-beta-naphthylamide by broth microdilution method; assay type: functional; conditions: 96 h
Acinetobacter baumannii [2] = test: Antimicrobial activity against Acinetobacter baumannii A24B after 4 days by broth microdilution method; assay type: functional; conditions: 96 h
Acinetobacter baumannii [3] = test: Antimicrobial activity against Acinetobacter baumannii A24 by broth microdilution method; assay type: functional
Acinetobacter baumannii [4] = test: Antimicrobial activity against Acinetobacter baumannii C75 by broth microdilution method; assay type: functional
Acinetobacter baumannii [5] = test: Antimicrobial activity against Acinetobacter baumannii A24 in presence of efflux pump inhibitor phenyl-arginine-beta-naphthylamide by broth microdilution method; assay type: functional
Acinetobacter baumannii [6] = test: Antimicrobial activity against Acinetobacter baumannii A24C after 4 days by broth microdilution method; assay type: functional; conditions: 96 h
Acinetobacter baumannii [7] = test: Antimicrobial activity against Acinetobacter baumannii D54 by broth microdilution method; assay type: functional
Acinetobacter baumannii [8] = test: Antimicrobial activity against Acinetobacter baumannii A24D after 4 days by broth microdilution method; assay type: functional; conditions: 96 h
Acinetobacter baumannii [9] = test: Antimicrobial activity against Acinetobacter baumannii B46 in presence of efflux pump inhibitor phenyl-arginine-beta-naphthylamide by broth microdilution method; assay type: functional
Acinetobacter baumannii [10] = test: Antimicrobial activity against Acinetobacter baumannii C75 in presence of efflux pump inhibitor phenyl-arginine-beta-naphthylamide by broth microdilution method; assay type: functional
Acinetobacter baumannii [11] = test: Antimicrobial activity against Acinetobacter baumannii B46 by broth microdilution method; assay type: functional
Acinetobacter baumannii [12] = test: Antimicrobial activity against Acinetobacter baumannii A24A after 4 days by broth microdilution method; assay type: functional; conditions: 96 h
Acinetobacter baumannii [13] = test: Antimicrobial activity against Acinetobacter baumannii A24 in presence of efflux pump inhibitor phenyl-arginine-beta-naphthylamide by agar dilution method; assay type: functional
Acinetobacter baumannii [14] = test: Inhibition of AdeABC efflux pump protein in Acinetobacter baumannii D54 assessed as ethidium bromide accumulation at 100 uM; set-up: scale not given: the % may be the effect or the level left
Outline: (§1)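 Overnight cells pelleted and resuspended to A600 0.2 in sodium phosphate buffer pH 7.0, with ethidium bromide at 2 μg/ml final. Incubated 420 s, then CCCP (protonophore) added at 100 μM final for a further 180 s. Fluorescence read at ex 530/em 600 nm, cell-only background subtracted, and expressed as percent increase in accumulation after CCCP.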

Acinetobacter baumannii [15] = test: Inhibition of AdeABC multidrug efflux pump in Acinetobacter baumannii C75 assessed as ethidium bromide accumulation at 100 uM; set-up: scale not given: the % may be the effect or the level left; outline: as §1
Acinetobacter baumannii [16] = test: Antimicrobial activity against Acinetobacter baumannii C75 in presence of efflux pump inhibitor phenyl-arginine-beta-naphthylamide by agar dilution method; assay type: functional
Acinetobacter baumannii [17] = test: Antimicrobial activity against Acinetobacter baumannii A24B after 4 days by agar dilution method; assay type: functional; conditions: 96 h
Outline: (§2)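 Fresh cultures were passaged overnight on tigecycline-containing Mueller-Hinton II agar, boiled before inoculation to prevent tigecycline oxidative degradation. […] Inoculum was 0.5 McFarland. Tigecycline MICs were recorded daily by agar dilution.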

Acinetobacter baumannii [18] = test: Antimicrobial activity against Acinetobacter baumannii A24D after 4 days in presence of efflux pump inhibitor phenyl-arginine-beta-naphthylamide by agar dilution method; assay type: functional; conditions: 96 h
Outline: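 Tigecycline MIC determined by agar dilution on Mueller-Hinton agar containing PABN, for bacteria from the final day of growth. PABN was dissolved in water as a 25 mg/ml stock and added to agar cooled to 50°C.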

Acinetobacter baumannii [19] = test: Antimicrobial activity against Acinetobacter baumannii A24A after 4 days by agar dilution method; assay type: functional; conditions: 96 h; outline: as §2
Acinetobacter baumannii [20] = test: Inhibition of AdeABC efflux pump protein in Acinetobacter baumannii B46 assessed as ethidium bromide accumulation at 100 uM; set-up: scale not given: the % may be the effect or the level left; outline: as §1
Acinetobacter baumannii [21] = test: Antimicrobial activity against Acinetobacter baumannii B46 in presence of efflux pump inhibitor phenyl-arginine-beta-naphthylamide by agar dilution method; assay type: functional
Acinetobacter baumannii [22] = test: Antimicrobial activity against Acinetobacter baumannii A24C after 4 days by agar dilution method; assay type: functional; conditions: 96 h; outline: as §2
Acinetobacter baumannii [23] = test: Antimicrobial activity against Acinetobacter baumannii A24D after 4 days by agar dilution method; assay type: functional; conditions: 96 h; outline: as §2
Acinetobacter baumannii [24] = test: Antimicrobial activity against Acinetobacter baumannii B46 by agar dilution method; assay type: functional
Outline: (§3)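 Tigecycline MIC first estimated by Etest, then confirmed by agar dilution on Mueller-Hinton II agar. Strains were grown in LB broth.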

Acinetobacter baumannii [25] = test: Inhibition of AdeABC efflux pump protein in Acinetobacter baumannii A24D assessed as ethidium bromide accumulation at 100 uM; set-up: scale not given: the % may be the effect or the level left
Outline: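 Overnight cells were pelleted and resuspended to A600 0.2 in sodium phosphate buffer, pH 7.0. Ethidium bromide was added at 2 μg/ml final and incubated 420 s. CCCP was then added at 100 μM final for a further 180 s. Fluorescence was read at ex 530 / em 600 nm, with cell-only background subtracted. The value is the percent increase in accumulation after CCCP.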

Acinetobacter baumannii [26] = test: Inhibition of AdeABC efflux pump protein in Acinetobacter baumannii A24 assessed as ethidium bromide accumulation at 100 uM; set-up: scale not given: the % may be the effect or the level left; outline: as §1
Acinetobacter baumannii [27] = test: Antimicrobial activity against Acinetobacter baumannii C75 by agar dilution method; assay type: functional; outline: as §3
Acinetobacter baumannii [28] = test: Antimicrobial activity against Acinetobacter baumannii A24 by agar dilution method; assay type: functional; outline: as §3
Acinetobacter baumannii [29] = test: Antimicrobial activity against Acinetobacter baumannii D54 by agar dilution method; assay type: functional
Outline: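 Tigecycline MIC screened by Etest and confirmed by agar dilution on Mueller-Hinton II agar; strains cultivated in LB broth.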

Row | SMILES | MIC (Acinetobacter baumannii [1]) [µg/mL] | MIC (Acinetobacter baumannii [2]) [µg/mL] | MIC (Acinetobacter baumannii [3]) [µg/mL] | MIC (Acinetobacter baumannii [4]) [µg/mL] | MIC (Acinetobacter baumannii [5]) [µg/mL] | MIC (Acinetobacter baumannii [6]) [µg/mL] | MIC (Acinetobacter baumannii [7]) [µg/mL] | MIC (Acinetobacter baumannii [8]) [µg/mL] | MIC (Acinetobacter baumannii [9]) [µg/mL] | MIC (Acinetobacter baumannii [10]) [µg/mL] | MIC (Acinetobacter baumannii [11]) [µg/mL] | MIC (Acinetobacter baumannii [12]) [µg/mL] | further results
1 | C[C@@H](O)[C@H]1C(=O)N2C(C(=O)O)=C(S[C@@H]3CN[C@H](C(=O)N(C)C)C3)[C@H](C)[C@H]12 [MEROPENEM] | 0.094 | 0.75 (≈ 1.96 µM) | 1 (≈ 2.61 µM) | 4 (≈ 10.4 µM) | 0.094 | 0.75 (≈ 1.96 µM) | 0.25 (≈ 0.652 µM) | 2 (≈ 5.22 µM) | 0.25 | 0.125 | 4 (≈ 10.4 µM) | 0.75 (≈ 1.96 µM) | –
2 | CN(C)c1cc(NC(=O)CNC(C)(C)C)c(O)c2c1C[C@H]1C[C@H]3[C@H](N(C)C)C(O)=C(C(N)=O)C(=O)[C@@]3(O)C(O)=C1C2=O [TIGECYCLINE] | – | – | – | – | – | – | – | – | – | – | – | – | MIC (Acinetobacter baumannii [13]): 2 µg/mL; Activity (Acinetobacter baumannii [14]): 31%; Activity (Acinetobacter baumannii [15]): 206%; MIC (Acinetobacter baumannii [16]): 4 µg/mL; MIC (Acinetobacter baumannii [17]): 2 µg/mL (≈ 3.41 µM); MIC (Acinetobacter baumannii [18]): 2 µg/mL; MIC (Acinetobacter baumannii [19]): 2 µg/mL (≈ 3.41 µM); Activity (Acinetobacter baumannii [20]): 115%; MIC (Acinetobacter baumannii [21]): 1 µg/mL; MIC (Acinetobacter baumannii [22]): 6 µg/mL (≈ 10.2 µM); MIC (Acinetobacter baumannii [23]): 24 µg/mL (≈ 41 µM); MIC (Acinetobacter baumannii [24]): 4 µg/mL (≈ 6.83 µM); Activity (Acinetobacter baumannii [25]): 114%; Activity (Acinetobacter baumannii [26]): 52%; MIC (Acinetobacter baumannii [27]): 16 µg/mL (≈ 27.3 µM); MIC (Acinetobacter baumannii [28]): 2 µg/mL (≈ 3.41 µM); MIC (Acinetobacter baumannii [29]): 0.125 µg/mL (≈ 0.213 µM)
3 | CC(C)(O/N=C(\C(=O)N[C@@H]1C(=O)N2C(C(=O)[O-])=C(C[n+]3ccccc3)CS[C@H]12)c1csc(N)n1)C(=O)O [CEFTAZIDIME] | 32 | > 256 | > 256 | 192 (≈ 351 µM) | 96 | > 256 | 4 (≈ 7.32 µM) | > 256 | 8 | 8 | 96 (≈ 176 µM) | > 256 | –
4 | CO/N=C(\C(=O)N[C@@H]1C(=O)N2C(C(=O)[O-])=C(C[N+]3(C)CCCC3)CS[C@H]12)c1csc(N)n1 [CEFEPIME] | 1 | 12 (≈ 25 µM) | – | > 256 | 3 | 16 (≈ 33.3 µM) | 1.5 (≈ 3.12 µM) | 16 (≈ 33.3 µM) | 128 | 16 | > 256 | 12 (≈ 25 µM) | –
5 | CN(C)c1ccc(O)c2c1C[C@H]1C[C@H]3[C@H](N(C)C)C(O)=C(C(N)=O)C(=O)[C@@]3(O)C(O)=C1C2=O [MINOCYCLINE] | 8 | 16 (≈ 35 µM) | 32 (≈ 69.9 µM) | 2 (≈ 4.37 µM) | 2 | 16 (≈ 35 µM) | 0.125 (≈ 0.273 µM) | 32 (≈ 69.9 µM) | 0.25 | 1 | 0.25 (≈ 0.546 µM) | 12 (≈ 26.2 µM) | –
6 | C[C@@H](O)[C@H]1C(=O)N2C(C(=O)O)=C(SCCNC=N)C[C@H]12 [IMIPENEM ANHYDROUS] | 0.064 | 0.125 (≈ 0.418 µM) | 0.38 (≈ 1.27 µM) | 1.5 (≈ 5.01 µM) | 0.032 | 0.19 (≈ 0.635 µM) | 0.125 (≈ 0.418 µM) | 0.5 (≈ 1.67 µM) | 0.25 | 0.125 | 1.5 (≈ 5.01 µM) | 0.125 (≈ 0.418 µM) | –
7 | O=C(N[C@H](CO)[C@H](O)c1ccc([N+](=O)[O-])cc1)C(Cl)Cl [CHLORAMPHENICOL] | 4 | 96 (≈ 297 µM) | 16 (≈ 49.5 µM) | 32 (≈ 99 µM) | 12 | 96 (≈ 297 µM) | 0.25 (≈ 0.774 µM) | 16 (≈ 49.5 µM) | 8 | 8 | 32 (≈ 99 µM) | 96 (≈ 297 µM) | –
8 | CCN1CCN(C(=O)N[C@@H](C(=O)N[C@@H]2C(=O)N3[C@@H]2SC(C)(C)[C@@H]3C(=O)O)c2ccccc2)C(=O)C1=O [PIPERACILLIN] | 1 | 12 (≈ 23.2 µM) | 16 (≈ 30.9 µM) | 48 (≈ 92.7 µM) | 3 | 16 (≈ 30.9 µM) | 16 (≈ 30.9 µM) | 24 (≈ 46.4 µM) | – | 8 | 256 (≈ 495 µM) | 12 (≈ 23.2 µM) | –
9 | O=C(O)c1cn(C2CC2)c2cc(N3CCNCC3)c(F)cc2c1=O [CIPROFLOXACIN] | 128 | 256 (≈ 773 µM) | 256 (≈ 773 µM) | 512 (≈ 1550 µM) | 128 | 256 (≈ 773 µM) | 0.25 (≈ 0.754 µM) | 512 (≈ 1550 µM) | 128 | 256 | 128 (≈ 386 µM) | 256 (≈ 773 µM) | –
10 | NC[C@H]1O[C@H](O[C@H]2[C@H](O)[C@@H](O[C@H]3O[C@H](CO)[C@@H](O)[C@H](N)[C@H]3O)[C@H](N)C[C@@H]2N)[C@H](N)C[C@@H]1O [TOBRAMYCIN] | 8 | 4 (≈ 8.56 µM) | 4 (≈ 8.56 µM) | 16 (≈ 34.2 µM) | 3 | 6 (≈ 12.8 µM) | 0.75 (≈ 1.6 µM) | 16 (≈ 34.2 µM) | 16 | 6 | 24 (≈ 51.3 µM) | 3 (≈ 6.42 µM) | –
